Measurements as given in ChEMBL document CHEMBL3046072, “Plant P5C reductase as a new target for aminomethylenebisphosphonates” (J Agric Food Chem, 2007).

Tests used:
[1] = biological target: T1, Pyrroline-5-carboxylate reductase (Arabidopsis thaliana) (UniProt P54904); test: Inhibition of Arabidopsis thaliana P5C reductase catalytic activity assessed as inhibition of NADH oxidation at 340 nm OD at 0.2 mM by NADH oxidation assay; set-up: scale not given: the % may be the effect or the level left
T1 sequence (whole entry): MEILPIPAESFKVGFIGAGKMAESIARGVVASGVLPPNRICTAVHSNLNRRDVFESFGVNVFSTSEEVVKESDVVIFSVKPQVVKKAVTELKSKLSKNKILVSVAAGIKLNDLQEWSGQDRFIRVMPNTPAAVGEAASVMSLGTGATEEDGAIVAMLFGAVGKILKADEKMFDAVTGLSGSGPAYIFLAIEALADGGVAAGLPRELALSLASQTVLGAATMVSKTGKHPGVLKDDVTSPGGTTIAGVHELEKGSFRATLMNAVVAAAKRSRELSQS

[2] = biological target: T1, Pyrroline-5-carboxylate reductase (Arabidopsis thaliana); test: Inhibition of Arabidopsis thaliana P5C reductase catalytic activity assessed as […] at 535 nm OD at 0.5 mM by P5C utilization assay; set-up: scale not given: the % may be the effect or the level left
Summary of the method: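 The partially purified Arabidopsis enzyme was run in the same Tris pH 8.0/MgCl2/DL-P5C/NADH mix with compound at 0.5 mM, at 35 °C. Aliquots taken every 40 s received Na acetate and 0.15% ninhydrin in acetic acid, then 10 min at 55 °C. Residual P5C was read at 535 nm (ε 4600 M⁻¹ cm⁻¹). At least three replicates; activity given as % of untreated control.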

[3] = biological target: T2, Pyrroline-5-carboxylate reductase (Arabidopsis thaliana, UniProt P54904); test: Inhibition of Arabidopsis thaliana P5C reductase catalytic activity; conditions: read-out: I50
T2 sequence (P54904 whole entry): T1 sequence (whole entry)
Summary of the method: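 P5C reductase partially purified from A. thaliana Columbia suspension-cultured cells by ammonium sulfate cut and two DEAE-Sephacel steps. Assay at 35 °C: 100 mM Tris-HCl pH 8.0, 0.1 mM MgCl2, 2 mM DL-P5C, 0.25 mM NADH. Read as NADH oxidation at 340 nm, or as P5C loss by ninhydrin at 535 nm. Inhibitor neutralised to pH 7.4, tested over 0.010–5 mM. I50 from regression of % control activity versus log concentration.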

[4] = biological target: T2, Pyrroline-5-carboxylate reductase; test: Uncompetitive inhibition of Arabidopsis thaliana P5C reductase by Dixon plot
[5] = biological target: 3-phosphoshikimate 1-carboxyvinyltransferase (Nicotiana tabacum); test: Inhibition of EPSP synthase in Nicotiana tabacum (tobacco) cells; conditions: read-out: I50
[6] = biological target: T2, Pyrroline-5-carboxylate reductase; test: Noncompetitive inhibition of Arabidopsis thaliana P5C reductase by Lineweaver-Burk plot
[7] = biological target: T2, Pyrroline-5-carboxylate reductase; test: Noncompetitive inhibition of Arabidopsis thaliana P5C reductase by Lineweaver-Burk plot in presence of NADPH
[8] = biological target: 3-phosphoshikimate 1-carboxyvinyltransferase (Spinacia oleracea); test: Inhibition of Spinacia oleracea (spinach) EPSP synthase activity; conditions: read-out: I50

| Activity [1] [%] | Activity [2] [%] | SMILES | other results |
| --- | --- | --- | --- |
| 98.5 | 100 | O=P(O)(O)C(NCc1ccccc1)P(=O)(O)O |  |
| 109 | 102 | O=P(O)(O)C(Nc1cccnc1)P(=O)(O)O |  |
| 108 | 93.8 | O=P(O)(O)C(NC1CCCCC1)P(=O)(O)O |  |
| 118 | 92.9 | O=P(O)(O)C(NCc1ccccn1)P(=O)(O)O |  |
| 110 | 91.7 | O=P(O)(O)C(Nc1ncccn1)P(=O)(O)O |  |
| 95 | 92.4 | O=C(O)c1cccc(NC(P(=O)(O)O)P(=O)(O)O)c1 |  |
| 91.2 | 97.9 | O=P(O)(O)C(Nc1ccnc(Cl)c1)P(=O)(O)O |  |
| 96.3 | 94.1 | O=C(O)c1cccnc1NC(P(=O)(O)O)P(=O)(O)O |  |
| 105 | 94.4 | O=P(O)(O)C(NCCc1ccc(O)cc1)P(=O)(O)O |  |
| 114 | 104 | O=P(O)(O)C(Nc1ccccn1)P(=O)(O)O |  |
| 99.4 | 94.9 | O=P(O)(O)C(Nc1ccc(Cl)nc1)P(=O)(O)O |  |
| 106 | 106 | Cc1ccnc(NC(P(=O)(O)O)P(=O)(O)O)c1 |  |
| 105 | 97 | O=P(O)(O)C(Nc1ncc(Cl)cc1Cl)P(=O)(O)O |  |
| 92 | 99.8 | O=P(O)(O)C(Nc1ncc(Br)cc1Br)P(=O)(O)O |  |
| 88.7 | 103 | Cc1cccc(NC(P(=O)(O)O)P(=O)(O)O)n1 |  |
| 104 | 100 | O=P(O)(O)C(Nc1ccc(Br)cn1)P(=O)(O)O |  |
| 106 | 89.9 | O=P(O)(O)C(Nc1ccc(I)cn1)P(=O)(O)O |  |
| 109 | 96.9 | Cc1ccccc1CNC(P(=O)(O)O)P(=O)(O)O |  |
| 101 | 92.4 | O=P(O)(O)C(Nc1ccc(Cl)cn1)P(=O)(O)O |  |

| SMILES | Activity [1] [%] | Activity [2] [%] | other results |
| --- | --- | --- | --- |
| O=P(O)(O)C(Nc1ccncc1)P(=O)(O)O | 115 | 101 |  |
| Cc1ccc(NC(P(=O)(O)O)P(=O)(O)O)cc1 | 110 | 98.2 |  |
| NC(P(=O)(O)O)P(=O)(O)O [AMINOMETHYLENEBISPHOSPHONIC ACID] | 106 | 84.6 | IC50 [3]: 44 µM |
| Cc1nc(NC(P(=O)(O)O)P(=O)(O)O)c(Br)cc1Br | 66.1 | 54.8 | IC50 [3]: 300 µM |
| O=P(O)(O)C(Nc1ccccc1)P(=O)(O)O | 98.3 | 114 |  |
| O=[N+]([O-])c1cccc(NC(P(=O)(O)O)P(=O)(O)O)c1 | 102 | 96.4 |  |
| O=P(O)(O)C(Nc1cc(Cl)cc(Cl)c1)P(=O)(O)O [(3,5-DICHLOROPHENYLAMINO)METHYLENEDIPHOSPHONIC ACID] | 37.7 | 28 | Ki [4]: 10.3 µM; IC50 [5]: 30 µM; Ki [6]: 199 µM; Ki [7]: 230 µM; IC50 [8]: 30 µM |
